Assay outcomes: PubChem BioAssay, The Scripps Research Institute Molecular Screening Center
Most compounds without a hit are left out; they make up all but 2.3% or so of the library.
TAAR1 agonist = human TAAR1 agonism; 0.99% of 360,000 active; Q96RJ0; CHO RD-HGA16 TAAR1, Fluo-8 calcium fluorescence; vehicle wells 0%, saturating PEA agonist 100%; activation, % at 3 µM;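 active = activation above the mean activation of all test compounds in the run plus 3 SD, cut at about 38% in these data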
Target sequence (Q96RJ0 whole entry, looked up): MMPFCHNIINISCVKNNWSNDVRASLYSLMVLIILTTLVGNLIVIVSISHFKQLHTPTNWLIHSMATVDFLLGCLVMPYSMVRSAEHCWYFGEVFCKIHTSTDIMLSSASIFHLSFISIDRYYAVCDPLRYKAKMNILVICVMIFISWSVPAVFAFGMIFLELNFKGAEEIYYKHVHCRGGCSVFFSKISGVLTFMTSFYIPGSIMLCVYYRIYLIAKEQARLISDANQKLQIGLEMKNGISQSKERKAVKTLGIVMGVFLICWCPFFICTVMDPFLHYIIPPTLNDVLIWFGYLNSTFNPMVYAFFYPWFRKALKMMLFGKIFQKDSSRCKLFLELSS
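Benchmarks: low control DMSO, high control PEA (EC100); System: CHO RD-HGA16 cells carrying human TAAR1 plus Gα16; Detection: Fluo-8 fluorescence, 5 s baseline then 140 s kinetic read; Schedule: 17-24 h plating, Fluo-8 75 min 37 °C, 30 min RT; Read-out basis: % activation from peak over basal fluorescence ratio, DMSO-to-PEA scaled.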
OXTR agonist = human OXTR agonism | CHO-OTR cells, Fluo-8 calcium fluorescence; normalized: DMSO 0%, oxytocin 100% | 0.32% of 320,000 active | activation, % at 3 µM;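 active = activation above the mean of all tested compounds plus 3 SD, cutoff set per screening run, cut at about 20% in these data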;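 also: peak over basal fluorescence ratio from a 100 s FLIPR kinetic read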
V1R ag counter = counter-screen for oxytocin receptor agonists: human V1a receptor agonists | P37288 | CHO-V1R cells, Fluo-8 calcium fluorescence, agonist mode; 0% DMSO, 100% 3 nM vasopressin | activation, % at 3 µM | 0.25% of 320,000 active | AID 2797;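 active = activation above the mean activation of all tested compounds plus 3 SD, per screening run, cut at about 20% in these data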;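 also: signal is peak over basal fluorescence ratio across a 100 second FLIPR read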
OXTR potentiator = potentiates the human oxytocin receptor response; P30559; CHO-OTR cells, Fluo-8 calcium fluorescence, potentiator mode; 0% = oxytocin EC15, 100% = EC100; activation, % at 3 µM; 0.061% of 320,000 active;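 active = activation above that plate's cutoff, the mean activation of tested compounds plus 3 SD, cut at about 6.6% in these data, passing the limit was not always enough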;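 also: 100% uses oxytocin at 75 nM as the full agonist control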
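Dosing: Single dose, 3.0 µM nominal final compound concentration | Material: Human OTR in CHO cells | Technique: Kinetic Fluo-8 calcium fluorescence | Benchmarks: EC15 oxytocin alone as 0%, 75 nM oxytocin as 100% | Probe or stimulus: Oxytocin at about EC15, sub-maximal agonist stimulus | Incubation: Compound 6 min at room temperature before oxytocin, 100 s read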
TAAR1 antag = antagonists of human TAAR1 | CHO RD-HGA16 TAAR1, Fluo-8 calcium fluorescence, antagonist | 1.5% of 360,000 active | inhibition, % at 3 µM;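 active = inhibition above a per-plate cutoff, the mean inhibition of test compounds on that plate plus 3 SD, cut at about 49% in these data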;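 also: 0% = DMSO plus EC80 beta-PEA response and 100% = DMSO alone without agonist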
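Material: RD-HGA16 CHO cells with stable hTAAR1 and Gα16; Dosing: single nominal final test compound concentration of 3 µM; Schedule: seeding 17-24 h prior, 75-min 37 °C, 30-min RT dye loading; Detection: kinetic Fluo-8 calcium fluorescence measurement; Measure: % inhibition from peak post-agonist over basal fluorescence ratio; Benchmarks: vehicle and agonist controls.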
OXTR ag confirm = confirmation of human oxytocin receptor agonists; CHO-OTR cells, Fluo-8 calcium fluorescence, agonist; shares compounds with OXTR agonist; activation, % at 3 µM; 20% of 390 active;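 active = mean activation above about 20% derived from the earlier single-dose screen, limit read from the data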;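 also: peak over minimum fluorescence ratio per well during a 100 second FLIPR read; 0% = DMSO alone and 100% = oxytocin high control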
V1aR counter 3x = V1R agonism in triplicate, counter-screen for OXTR agonists | 10% of 390 active | CHO-V1R cells, Fluo-8 calcium fluorescence, agonist | activation, % at 3 µM | AID 434991 | shares compounds with OXTR agonist;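 active = mean activation over triplicate exceeds the hit threshold set in the earlier primary screen, cut at about 20% in these data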;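 also: peak over basal fluorescence ratio within a 100 second read; 0% = DMSO alone and 100% = 3 nM vasopressin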
An asterisk follows results filed as active; · = not tested or not shown.

SMILES	TAAR1 agonist	OXTR agonist	V1R ag counter	OXTR potentiator	TAAR1 antag	OXTR ag confirm	V1aR counter 3x
CCCCc1nnc(NC(=O)CCS(=O)(=O)Cc2ccccc2)s1	0	-1	0	-5	3	·	·
O=c1oc2ccccc2cc1-c1nc2c(s1)CCc1ccccc1-2	1	-1	1	-2	-19	·	·
COc1ccccc1C(=O)NNC(=S)NC(=O)c1ccco1	40*	24*	14	-6	24	3	7
CN1CCN(C2=Cc3ccccc3Sc3cc(F)c(F)cc32)CC1	37	7	3	-2	-5	·	·
O=C1NC[C@@H](Cc2cccc3ccccc23)N(CC2(c3ccccc3)CC2)C1=O	11	23*	1	-10	-6	0	0
COc1ccc(NS(=O)(=O)c2ccc(C(=O)NCC3(N4CCOCC4)CCCCC3)cc2)cc1	57*	24*	18	-9	11	16	10
CCCN1C(=O)S/C(=C/c2ccc(N3CCOCC3)o2)C1=O	19	20*	7	-4	22	31*	55*
COc1ccc2nc(NC(=O)c3ccccc3O)sc2c1	8	20*	16	-25	9	11	9
Cc1c(C(=O)N2CCCC(C(F)(F)F)C2)oc2ccccc12 (centres undefined)	-4	-1	0	0	-6	·	·
S=C(NCCc1ccccc1)N1CCN(C23CC4CC(CC(C4)C2)C3)CC1	37*	11	8	-6	15	·	·
Cc1cc(C)c2nc(N(CCCN(C)C)C(=O)c3ccc4c(c3)OCCO4)sc2c1	10	20*	4	-17	17	6	4
COc1ccc(CC(=O)NC(=S)Nc2ccc(S(=O)(=O)NC(C)(C)C)cc2)cc1	53*	20*	17	-23	31	17	15
Cc1ccc(C2(C)NC(=O)N(CC(=O)N3CCc4ccccc43)C2=O)cc1 (centres undefined)	34	20*	16	-11	-10	14	13
CNC(=O)c1[nH]cnc1C(=O)Nc1cccc(OC)c1	5	32*	1	-18	5	-1	0
COc1ccc(/C=N/NS(=O)(=O)c2ccc(F)cc2)cc1COc1cc(F)ccc1[N+](=O)[O-]	2	-3	0	-15	-4	·	·
CC1CCN(CC(=O)c2cccs2)CC1	2	0	0	-14	-22	·	·
CCCCOc1ccc(S(N)(=O)=O)cc1	18	0	0	-6	-9	·	·
OCCNc1ncnc2c1c(-c1ccccc1)c(-c1ccccc1)n2Cc1ccco1	21	4	8	-7	12	·	·
NC(=O)c1c(NC(=O)c2ccncc2)sc2c1CCCCCC2	30	24*	13	-8	9	14	21*
O=C(CN1C(=O)NC2(CCCCCC2)C1=O)N1CCN(S(=O)(=O)c2ccccc2)CC1	10	0	0	-7	1	·	·
CC1NC(C)(C)Cc2c1ccc1ccccc21 (centres undefined)	0	1	0	-9	-15	·	·
COc1ccc(C(=O)NCC2(N3CCCCC3)CCCCC2)cc1S(=O)(=O)N(C)C	-2	1	0	1	12	·	·
O=C(Nc1cccc(-c2ccc(N3CCOCC3)nn2)c1)c1ccc([N+](=O)[O-])cc1	6	-2	0	-3	39	·	·
Cc1c(O)ccc(/C(Cc2ccc3ccccc3n2)=N\O)c1O	13	22*	17	-24	19	13	7
CN1CCS/C1=C/C=C1\SC(=S)N(CC(=O)O)C1=O	33	33*	19	-7	40	31*	38*
SMILES	TAAR1 agonist	OXTR agonist	V1R ag counter	OXTR potentiator	TAAR1 antag	OXTR ag confirm	V1aR counter 3x
N#Cc1ccsc1NC(=O)c1ccc(Cl)c([N+](=O)[O-])c1	6	22*	15	-9	-3	18	12
O=C(NC12CC3CC(CC(C3)C1)C2)c1ccccc1O	8	24*	2	-21	14	-1	2
O=C(Nn1c(O)c(C=C2N=c3ccccc3=N2)sc1=S)c1ccc(Cl)cc1	12	0	0	-7	13	·	·
COc1ccc(C(=O)/C(C#N)=N/Nc2ccc([N+](=O)[O-])cc2)cc1	14	20*	10	-29	6	9	8
CCOC(=O)CN1C(=O)S/C(=C/c2ccc(N3CCCCC3)o2)C1=O	29	10	4	-15	29	·	·
O=C(Nc1cccc(Br)c1)c1ccc(Cl)c(S(=O)(=O)N2CCOCC2)c1	30	24*	15	-14	73*	10	10
O=C1OC(N2CCN(C(=O)C3CCCO3)CC2)c2ccccc21 (centres undefined)	15	1	2	-13	-11	·	·
CCC(=O)N1c2ccc(S(=O)(=O)N3CCN(c4ccc([N+](=O)[O-])cc4)CC3)cc2CC1C (centres undefined)	1	4	5	-21	0	·	·
O=C(CN1C(=O)C2C3C=CC(C3)C2C1=O)NCCC1=CCCCC1 (centres undefined)	1	1	0	-8	-14	·	·
Cn1c(=O)n(/N=C/c2ccccc2)c2ccccc21	4	-2	0	3	-1	·	·
Cc1nn(C)cc1C(C(=O)NC1CCCCC1)N(C(=O)Cc1cccs1)c1ccc(C(C)C)cc1 (centres undefined)	18	22*	1	-19	-5	5	3
Cc1ccccc1OCC(=O)Nc1ccc(N2CCN(C)CC2)c(Cl)c1	39*	20*	13	-13	7	3	2
O=C1COc2ccc(S(=O)(=O)N3CCN(c4ccccc4)CC3)cc2N1	1	3	4	-6	-14	·	·
CCOC(=O)C1=C(COC(=O)/C=C/c2ccccc2Cl)NC(=O)NC1C (centres undefined)	7	0	3	-11	40	·	·
C=CCOC(=O)C1=C[C@@H](c2ccc(C(F)(F)F)cc2)[C@H](CCCO)[C@@H](OCC)O1	7	20*	-2	-9	6	-1	0
Cc1cc(C(=O)COC(=O)c2ccc(NC(=O)CC#N)cc2)c(C)n1CC(F)(F)F	10	·	·	·	-11	·	·
CN(C)CCNC(=S)Nc1ccccc1C(C)(C)C	10	0	1	-5	-6	·	·
O=C(N/N=C/c1cccnc1)c1cccc(NC(=O)c2ccccc2Cl)c1	6	0	0	-5	6	·	·
COCC(=O)Nc1ncc(S(=O)(=O)c2ccc([N+](=O)[O-])cc2)s1	2	5	4	-3	7	·	·
Cc1cccc(N2C(S)=C(C#N)C(=O)NC2c2cccs2)c1 (centres undefined)	-1	0	0	-3	4	·	·
